According to ChEMBL document CHEMBL5614435:
Calls of active or inactive are those of the source. The calls are words filed in the database; no cut-off is given here. Bridge positions count the residues as written; N and C are the ends. Peptide text beside a SMILES is read from it.

How the values were obtained:
Format in all cases: functional
[1] = tested on: INS-1E; experiment: Induction of insulin secretion in rat INS-1E cells assessed as median fold increase at 20 nM pretreated with glucose for 30 mins followed by KRBH washout for 30 mins and subsequent glucose and compound addition for another 30 mins by ELISA
[2] = target: Amyloid-beta precursor protein (Homo sapiens) (UniProt P05067); experiment: Amyloid aggregation property at high concentration by CD spectroscopy
Outline: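 Far-UV CD (185–260 nm, spectra truncated at 195 nm) in a 1.0 mm cuvette. Samples were 200–300 μM peptide with 150 mM NaCl at pH 4.5 or 7.4, kept at 37 °C and shaken at 500 rpm between acquisitions. Each spectrum is the average of 3 scans at 50 nm/min, solvent-subtracted, Savitzky–Golay smoothed, and expressed as mean residue molar ellipticity.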

[3] = target: Amyloid-beta precursor protein (Homo sapiens) (UniProt P05067); experiment: Amyloid aggregation property at high concentration by atomic force microscopy analysis
Outline: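 AFM in dynamic mode on 10 μL aliquots taken at the endpoint of the agitated aggregation samples: ThT samples (37 °C, pH ~4.5 or ~7.4) after 3 days and CD samples (200–300 μM, 150 mM NaCl) after 2 weeks.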

[4] = target: Amyloid-beta precursor protein (Homo sapiens) (UniProt P05067); experiment: Amyloid aggregation property at high concentration over 3 days by thioflavin-T fluorescence assay; conditions: time 3.0 day
Outline: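 Peptide was dissolved in water at pH 4.2–4.5 or 7.2–7.4, filtered and centrifuged to leave monomers. ThT and NaCl were added to give 1 or 5 mg/mL peptide final. Plates were sealed and read at 37 °C with orbital shaking for 3 days (ex 445 nm/em 490 nm, bottom read). Triplicates, with peptide-free ThT background subtracted; mean and SD were reported.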

Amyloid-beta precursor protein (Homo sapiens), sequence (P05067 whole entry, the tested form may be a part): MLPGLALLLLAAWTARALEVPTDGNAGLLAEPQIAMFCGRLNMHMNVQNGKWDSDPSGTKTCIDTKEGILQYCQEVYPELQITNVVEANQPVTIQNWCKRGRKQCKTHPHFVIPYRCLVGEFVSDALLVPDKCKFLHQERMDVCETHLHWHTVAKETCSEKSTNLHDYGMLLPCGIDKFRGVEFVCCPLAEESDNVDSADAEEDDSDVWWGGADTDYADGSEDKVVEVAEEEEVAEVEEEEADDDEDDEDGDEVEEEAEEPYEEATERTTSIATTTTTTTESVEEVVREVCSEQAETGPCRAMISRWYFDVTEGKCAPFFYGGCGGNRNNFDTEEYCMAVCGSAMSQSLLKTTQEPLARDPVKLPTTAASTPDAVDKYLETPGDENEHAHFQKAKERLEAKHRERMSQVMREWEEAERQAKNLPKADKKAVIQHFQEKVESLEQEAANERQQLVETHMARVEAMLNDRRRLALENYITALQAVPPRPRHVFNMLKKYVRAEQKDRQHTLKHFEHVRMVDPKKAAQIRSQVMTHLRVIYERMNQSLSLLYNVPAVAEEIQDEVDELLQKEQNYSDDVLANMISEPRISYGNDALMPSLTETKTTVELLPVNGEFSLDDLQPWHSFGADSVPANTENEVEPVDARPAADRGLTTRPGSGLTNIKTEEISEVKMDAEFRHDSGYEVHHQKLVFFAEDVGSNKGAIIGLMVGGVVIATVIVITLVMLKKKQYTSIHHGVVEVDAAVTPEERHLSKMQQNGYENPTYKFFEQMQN

| SMILES | Activity [1] | Activity [2] | Activity [3] | Activity [4] |
| --- | --- | --- | --- | --- |
| CC[C@H](C)[C@@H]1NC(=O)[C@H](Cc2ccc(O)cc2)NC(=O)[C@H](CC(C)C)NC(=O)[C@H](CCCNC(=N)N)NC(=O)[C@H](C(C)C)NC(=O)[C@@H](NC(=O)[C@H](CCC(=O)O)NC(=O)[C@H](CCC(=O)O)NC(=O)[C@H](CCC(=O)O)NC(=O)[C@H](CCSC)NC(=O)[C@H](CCC(N)=O)NC(=O)[C@H](CCCCN)NC(=O)[C@H](CO)NC(=O)[C@H](CC(C)C)NC(=O)[C@H](CC(=O)O)NC(=O)[C@H](CO)NC(=O)[C@@H](NC(=O)[C@H](Cc2ccccc2)NC(=O)[C@@H](NC(=O)CNC(=O)[C@H](CCC(=O)O)NC(=O)CNC(=O)[C@@H](N)Cc2cnc[nH]2)[C@@H](C)O)[C@@H](C)O)CSSC[C@@H](C(=O)O)NC(=O)[C@@H]2CCCN2C(=O)[C@@H]2CCCN2C(=O)[C@@H]2CCCN2C(=O)[C@H](CCCNC(=N)N)NC(=O)CNC(=O)[C@H](CO)NC(=O)[C@H](CO)NC(=O)[C@@H]2CCCN2C(=O)CNC(=O)CNC(=O)[C@H](CC(=O)O)NC(=O)[C@H](CCCCN)NC(=O)[C@H](CC(C)C)NC(=O)[C@H](Cc2c[nH]c3ccccc23)NC(=O)[C@H](CCC(N)=O)NC1=O (H-HGEGTFTSDLSKQMEEECVRLYIQWLKDGGPSSGRPPPC-OH; disulfide 18-39) | inactive |  |  |  |
| CC[C@H](C)[C@H](NC(=O)[C@H](Cc1ccc(O)cc1)NC(=O)[C@H](CC(C)C)NC(=O)[C@H](CCCNC(=N)N)NC(=O)[C@@H](NC(=O)[C@H](C)NC(=O)[C@H](CCC(=O)O)NC(=O)[C@H](CCC(=O)O)NC(=O)[C@H](CCC(=O)O)NC(=O)[C@H](CCSC)NC(=O)[C@H](CCC(N)=O)NC(=O)[C@H](CCCCN)NC(=O)[C@H](CO)NC(=O)[C@H](CC(C)C)NC(=O)[C@H](CC(=O)O)NC(=O)[C@H](CO)NC(=O)[C@@H](NC(=O)[C@H](Cc1ccccc1)NC(=O)[C@@H](NC(=O)CNC(=O)[C@H](CCC(=O)O)NC(=O)CNC(=O)[C@@H](N)Cc1cnc[nH]1)[C@@H](C)O)[C@@H](C)O)C(C)C)C(=O)N[C@@H](CCC(N)=O)C(=O)N[C@@H](Cc1c[nH]c2ccccc12)C(=O)N[C@@H](CC(C)C)C(=O)N[C@@H](CCCCN)C(=O)N[C@@H](CC(=O)O)C(=O)NCC(=O)NCC(=O)N1CCC[C@H]1C(=O)N[C@@H](CO)C(=O)N[C@@H](CO)C(=O)NCC(=O)N[C@@H](CCCNC(=N)N)C(=O)N1CCC[C@H]1C(=O)N1CCC[C@H]1C(=O)N1CCC[C@H]1C(=O)N[C@@H](CO)C(=O)O |  | Active | Active | Active |
